In ChEMBL document CHEMBL1158007, “Steroidal glycosides from the bulbs of Allium jesdianum” (J Nat Prod, 1999):
Calls of active or inactive are those of the source. The rule behind the calls is not given here.

Test system: HL-60
Test: Cytotoxicity against human HL-60 cells after 72 hrs by MTT assay
Assay type: functional, cell-based
Summary of the method: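 HL-60 cells grown in RPMI 1640 with 10% FBS, L-glutamine, penicillin and streptomycin, seeded at 3 × 10^4 cells/mL, and preincubated 24 h at 37 °C in 5% CO2. Sample in EtOH-H2O (1:1) added to a final 0.01-10 µg/mL, with vehicle-only controls, for 72 h. MTT added for 4 h, then formazan dissolved in DMSO and read at 550 nm. IC50 taken from the dose-response curve.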

Structure (SMILES)	Activity	IC50 (HL-60, 72 h) [µg/mL]
CC(C)CC[C@H](O)[C@@H](C)[C@H]1[C@@H](O[C@@H]2O[C@H](CO)[C@@H](O)[C@H](O)[C@H]2O)C[C@H]2[C@@H]3CC=C4C[C@@H](O)C[C@@H](O[C@@H]5O[C@@H](C)[C@H](O)[C@@H](O)[C@H]5O)[C@]4(C)[C@H]3CC[C@]12C	inactive	–
C[C@@H]1CC[C@@]2(OC1)O[C@H]1C[C@H]3[C@@H]4C[C@H](O)[C@H]5C[C@@H](O[C@@H]6O[C@H](CO)[C@H](O[C@@H]7O[C@H](CO)[C@@H](O)[C@H](O[C@@H]8OC[C@@H](O)[C@H](O)[C@H]8O)[C@H]7O[C@@H]7O[C@H](CO)[C@@H](O)[C@H](O)[C@H]7O)[C@H](O)[C@H]6O)[C@H](O)C[C@]5(C)[C@H]4CC[C@]3(C)[C@H]1[C@@H]2C	–	> 10
CC(C)CC[C@H](O)[C@@H](C)[C@H]1[C@@H](O[C@@H]2O[C@H](CO)[C@@H](O)[C@H](O)[C@H]2O)C[C@H]2[C@@H]3CC=C4C[C@@H](O)C[C@@H](O[C@@H]5O[C@H](CO)[C@@H](O)[C@H](O)[C@H]5O)[C@]4(C)[C@H]3CC[C@]12C	inactive	–
